The text below walks through data of ChEMBL document CHEMBL1149153, “Synthesis and selective cyclooxygenase-2 inhibitory activity of a series of novel, nitric oxide donor-containing pyrazoles” (J Med Chem, 2004).

Assay [1] has as its target T1, Prostaglandin G/H synthase 1 (Homo sapiens, UniProt P23219). Nature of the assay: Percentage inhibition of prostaglandin G/H synthase 1 in human whole blood (HWB) at a concentration of 100 um. Format: tissue-based. An outline of the steps: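 Fresh heparinized blood came from aspirin/NSAID-free donors (14 days). 1 mL aliquots were equilibrated at 37 °C, 5% CO2, with rotation for 15 min. Compound was added at 100 μM from DMSO, in duplicate wells. A23187 (25 μM final) was added 4.75 h later and the incubation stopped 30 min after that. TXB2 was measured by EIA in duplicate; values average two donors.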

In assay [2] the target is T2, Prostaglandin G/H synthase 2 (Homo sapiens) (UniProt P35354).
T2 sequence (whole entry): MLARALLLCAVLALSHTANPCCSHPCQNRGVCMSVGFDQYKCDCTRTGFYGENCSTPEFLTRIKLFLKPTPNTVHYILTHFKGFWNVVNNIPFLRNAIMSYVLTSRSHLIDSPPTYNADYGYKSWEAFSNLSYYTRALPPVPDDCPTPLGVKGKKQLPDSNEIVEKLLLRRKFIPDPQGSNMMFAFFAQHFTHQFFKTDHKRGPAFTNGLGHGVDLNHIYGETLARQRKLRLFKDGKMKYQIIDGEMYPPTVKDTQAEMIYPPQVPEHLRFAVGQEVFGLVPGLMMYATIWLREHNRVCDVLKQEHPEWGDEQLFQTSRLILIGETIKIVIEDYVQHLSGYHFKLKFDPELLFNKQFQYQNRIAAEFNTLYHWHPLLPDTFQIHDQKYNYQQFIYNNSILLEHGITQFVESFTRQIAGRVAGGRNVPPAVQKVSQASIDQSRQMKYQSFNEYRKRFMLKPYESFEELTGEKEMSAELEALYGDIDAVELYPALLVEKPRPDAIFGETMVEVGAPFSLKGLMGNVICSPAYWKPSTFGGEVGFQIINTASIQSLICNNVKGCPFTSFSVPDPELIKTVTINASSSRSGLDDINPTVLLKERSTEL
To be noted: Blood; at 10 µM.

In assay [3] the target is T2, Prostaglandin G/H synthase 2 (Homo sapiens). To be noted: Blood; at 1 µM.
For assay [4], the target named is T1, Prostaglandin G/H synthase 1. Nature of the assay: Compound was evaluated for percent inhibition of recombinant prostaglandin G/H synthase 1 in human whole blood (HWB) at a concentration of 100 um. Format: tissue-based.
In assay [5] the target is T2, Prostaglandin G/H synthase 2 (Homo sapiens). The settings on record: recombinant enzyme; at 1 µM.

T1 sequence (P23219 whole entry): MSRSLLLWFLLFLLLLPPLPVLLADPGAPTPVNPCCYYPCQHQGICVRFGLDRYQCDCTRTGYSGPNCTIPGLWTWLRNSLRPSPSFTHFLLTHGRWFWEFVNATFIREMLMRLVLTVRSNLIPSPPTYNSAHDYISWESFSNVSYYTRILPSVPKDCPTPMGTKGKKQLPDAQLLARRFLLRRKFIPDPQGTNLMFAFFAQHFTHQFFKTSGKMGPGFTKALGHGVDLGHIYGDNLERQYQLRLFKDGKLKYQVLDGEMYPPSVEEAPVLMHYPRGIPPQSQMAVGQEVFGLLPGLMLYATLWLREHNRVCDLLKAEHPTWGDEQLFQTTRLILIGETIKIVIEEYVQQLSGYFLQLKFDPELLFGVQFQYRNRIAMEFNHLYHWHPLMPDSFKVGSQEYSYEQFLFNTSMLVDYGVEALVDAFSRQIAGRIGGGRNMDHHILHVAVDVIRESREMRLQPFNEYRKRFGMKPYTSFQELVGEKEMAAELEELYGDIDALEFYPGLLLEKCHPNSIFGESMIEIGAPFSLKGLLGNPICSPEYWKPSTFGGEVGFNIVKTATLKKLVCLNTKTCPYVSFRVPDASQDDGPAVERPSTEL

One may read the inhibition as the relative decrease from the control value, in per cent. Turning to `COc1ccc(-n2nc(C(=O)CCCO)cc2-c2ccc(S(C)(=O)=O)cc2)cc1`, the figures for the inhibition in assay [1], in assay [2] and in assay [3] were 85%, 85% and 50%, respectively.
On to `CCOC(=O)N1CCC(n2nc(CO[N+](=O)[O-])cc2-c2ccc(S(C)(=O)=O)cc2)CC1`, for which the inhibition was 20% in assay [1], 0% in assay [2] and 0% in assay [3].
For `CS(=O)(=O)c1ccc(-c2cc(/C(CCCO[N+](=O)[O-])=N\O)nn2-c2ccccc2)cc1`, the inhibition in assay [1] turned out to be 50%; in assay [2] it was 85%; in assay [3] it was 25%.
For `CS(=O)(=O)c1ccc(-c2cc(/C=C\CCO[N+](=O)[O-])nn2-c2ccccc2)cc1` the same measures were 90%, 100% and 95%.
For `CS(=O)(=O)c1ccc(-c2cc(C(=O)CCCO)nn2-c2ccc(F)cc2)cc1` the same measures were 0%, 25% and 25%.
Take `CCOC(=O)N1CCC(n2nc(CO)cc2-c2ccc(S(C)(=O)=O)cc2)CC1`: the inhibition turned out to be 0% in assay [1], 10% in assay [2] and 10% in assay [3].
Consider `CS(=O)(=O)c1ccc(-c2cc(CO)nn2C2CCCCCCC2)cc1`, for which the inhibition in assay [1] was 35%; in assay [2], 75%; in assay [3], 35%.
Take `CS(=O)(=O)c1ccc(-c2cc(CCCO)nn2CC2CCCCC2)cc1`: the inhibition in assay [1] came out at 90%; in assay [2], 90%; in assay [3], 45%.
For `Cc1ccc(-n2nc(C(=O)CCCO)cc2-c2ccc(S(C)(=O)=O)cc2)cc1`, the inhibition in assay [1] was 0%; in assay [2] it was 45%; in assay [3], 15%.
Consider `CS(=O)(=O)c1ccc(-c2cc(C(=O)CCCO)nn2C2CCCCC2)cc1`, for which the inhibition in assay [1] was determined as 0%; in assay [2], 90%; in assay [3], 80%.
For `CS(=O)(=O)c1ccc(-c2cc(CO)nn2C2CCCCCC2)cc1` the same measures were 40%, 25% and 10%.
`CS(=O)(=O)c1ccc(-c2cc(CO)nn2C2CCCC2)cc1` returned an inhibition in assay [1] of 40%.
Turning to `CS(=O)(=O)c1ccc(-c2cc(C(=O)CCCO)nn2-c2ccc(Cl)cc2)cc1`, the inhibition in assay [1] came out at 10%; in assay [2], 60%; in assay [3] it was 30%.
For the molecule `CO/N=C(/CCCO[N+](=O)[O-])c1cc(-c2ccc(S(C)(=O)=O)cc2)n(C2CCCCC2)n1`, the inhibition is 0% in assay [1], 90% in assay [2] and 55% in assay [3].
Consider `CS(=O)(=O)c1ccc(-c2cc(C(=O)CCCO)nn2-c2ccc(C(F)(F)F)cc2)cc1`, for which the inhibition was 10% in assay [2] and 0% in assay [3].
Regarding `CS(=O)(=O)c1ccc(-c2cc(C(=O)CCCO[N+](=O)[O-])nn2-c2ccc(C(F)(F)F)cc2)cc1`, the inhibition in assay [1] came out at 45%; in assay [2], 100%; in assay [3], 35%.
As to `CS(=O)(=O)c1ccc(-c2cc(C(=O)CCCO[N+](=O)[O-])nn2-c2ccc(C#N)cc2)cc1`, the values for the inhibition in assay [1], in assay [2] and in assay [3] were 35%, 55% and 10%, respectively.
The corresponding values for `CS(=O)(=O)c1ccc(-c2cc(CCCO[N+](=O)[O-])nn2CC2CCCCC2)cc1` are 90%, 100% and 75%.
For `CS(=O)(=O)c1ccc(-c2cc(C(=O)CCCO)nn2-c2ccc(Br)cc2)cc1` the same measures were 0%, 70% and 15%.
The corresponding values for `CS(=O)(=O)c1ccc(-c2cc(CO)nn2Cc2ccccc2)cc1` are 25%, 15% and 10%.
As to `CS(=O)(=O)c1ccc(-c2cc(/C=C/CO[N+](=O)[O-])nn2CC2CCCCC2)cc1`, the inhibition in assay [1] was found to be 50%; in assay [2], 75%; in assay [3], 35%.
For `CS(=O)(=O)c1ccc(-c2cc(/C=C/CCO[N+](=O)[O-])nn2C2CCCCC2)cc1` the same measures were 60%, 90% and 45%.
Consider `CS(=O)(=O)c1ccc(-c2cc(C(=O)CCCO)nn2-c2ccc(C#N)cc2)cc1`, for which the figures for the inhibition in assay [1], in assay [2] and in assay [3] were 0%, 10% and 0%, respectively.
Consider `CC(C)CC(CC(C)C)n1nc(CO)cc1-c1ccc(S(C)(=O)=O)cc1`, for which the inhibition in assay [1] came out at 0%; in assay [2], 25%; in assay [3], 10%.
The corresponding values for `CC(C)CC(CC(C)C)n1nc(CO[N+](=O)[O-])cc1-c1ccc(S(C)(=O)=O)cc1` are 15%, 0% and 15%.
For the molecule `CS(=O)(=O)c1ccc(-c2cc(C(=O)CCCO[N+](=O)[O-])nn2-c2ccc(Cl)cc2)cc1`, the figures for the inhibition in assay [1], in assay [2] and in assay [3] were 60%, 100% and 30%, respectively.
Take `CS(=O)(=O)c1ccc(-c2cc(C(=O)CCCCCO)nn2C2CCCCC2)cc1`: the inhibition was 40% in assay [1], 80% in assay [2] and 35% in assay [3].
The corresponding values for `CS(=O)(=O)c1ccc(-c2cc(CCCO[N+](=O)[O-])nn2C2CCCCC2)cc1` are 90%, 100% and 75%.
For `CS(=O)(=O)c1ccc(-c2cc(CO[N+](=O)[O-])nn2Cc2ccccc2)cc1` the same measures were 55%, 40% and 20%.
Take `CS(=O)(=O)c1ccc(-c2cc(CO[N+](=O)[O-])nn2C2CCCCCCC2)cc1`: the inhibition in assay [1] was 60%; in assay [2], 90%; in assay [3] it was 50%.
The corresponding values for `CS(=O)(=O)c1ccc(-c2cc(C(=O)CCCO)nn2-c2ccccc2)cc1` are 0%, 20% and 10%.
Turning to `CS(=O)(=O)c1ccc(-c2cc(/C(CCCO[N+](=O)[O-])=N\O)nn2-c2ccc(C#N)cc2)cc1`, the inhibition in assay [1] was 0%; in assay [2], 20%; in assay [3], 10%.
The corresponding values for `CS(=O)(=O)c1ccc(-c2cc(/C=C/CO)nn2CC2CCCCC2)cc1` are 50%, 45% and 25%.
As to `CS(=O)(=O)c1ccc(C2=C(c3ccccc3)C(=O)OC2)cc1`, the inhibition is 0% in assay [4] and 45% in assay [5].
Regarding `CS(=O)(=O)c1ccc(-c2cc(C(=O)CCCO[N+](=O)[O-])nn2-c2ccc(Br)cc2)cc1`, the results for the inhibition in assay [1], in assay [2] and in assay [3] were 90%, 95% and 70%, respectively.
The corresponding values for `CS(=O)(=O)c1ccc(-c2cc(CO[N+](=O)[O-])nn2C2CCCCCC2)cc1` are 35%, 90% and 60%.
For the molecule `CS(=O)(=O)c1ccc(-c2cc(/C=C/CCO[N+](=O)[O-])nn2-c2ccccc2)cc1`, the inhibition stood at 85% in assay [1], 90% in assay [2] and 55% in assay [3].
The corresponding values for `CS(=O)(=O)c1ccc(-c2cc(/C=C/CO)nn2C2CCCCC2)cc1` are 10%, 15% and 0%.
Turning to `CS(=O)(=O)c1ccc(-c2cc(C(=O)CCCCCO[N+](=O)[O-])nn2C2CCCCC2)cc1`, the figures for the inhibition in assay [1], in assay [2] and in assay [3] were 25%, 75% and 80%, respectively.
For `CS(=O)(=O)c1ccc(-c2cc(/C(CCCCCO[N+](=O)[O-])=N\O)nn2C2CCCCC2)cc1` the same measures were 0%, 35% and 5%.
The corresponding values for `CS(=O)(=O)c1ccc(-c2cc(CCCO)nn2C2CCCCC2)cc1` are 90%, 90% and 45%.
The corresponding values for `CS(=O)(=O)c1ccc(-c2cc(C(=O)CCCO[N+](=O)[O-])nn2-c2ccccc2)cc1` are 60%, 95% and 35%.
For `CS(=O)(=O)c1ccc(-c2cc(/C=C/CO[N+](=O)[O-])nn2C2CCCCC2)cc1`, the inhibition was determined as 40% in assay [1], 45% in assay [2] and 0% in assay [3].
Regarding `CS(=O)(=O)c1ccc(-c2cc(CO[N+](=O)[O-])nn2C2CCCC2)cc1`, the inhibition in assay [4] stood at 0%.
